≈ marks a conversion by molar mass, not a printed value. Where “and” joins values, the source holds several entries; their conditions need not be identical. Equal entries are not always repeated. Calls of active or inactive are those of the source. No cut-off for these calls is given here.
Columns and labels:
KB [1] = assay: Dose required to cause reduction in human nasopharyngeal KB cancer cells after 3 days incubation; assay type: functional; conditions: 72 h, read-out: ED50 (the source's name)
Outline: (§1)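 Cells grown at 37 °C, humidified 5% CO2, in RPMI-1640 with 25 mM HEPES, […], 10% (v/v) FBS and 100 µg/mL kanamycin. Drug exposure for 3 days. ED50 (concentration giving 50% reduction in cell number) interpolated from dose–response data. Triplicate tests, variation no more than 5%; independent ED50 determinations varied no more than 30%.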

KB [2] = assay: Dose required for reduction in human nasopharyngeal KB-7d cancer cells after 3 days incubation; assay type: functional; conditions: 72 h, read-out: ED50 (the source's name); outline: as §1
KB [3] = assay: Ratio of ED50 for KB-7d cells to that of KB cells; assay type: functional, Homo sapiens
Outline: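 Relative resistance (fold) taken as ED50 against KB-7d divided by ED50 against KB. Both values come from 3-day drug exposure, with ED50 interpolated from dose–response data as the concentration reducing cell number by 50%.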

[4] = molecular target: T1, DNA topoisomerase II (Homo sapiens) (UniProt P11388+Q02880); assay: Percentage of protein-linked DNA breaks in KB cells by [3H]thymidine incorporation; assay type: functional, cell-based; design: concentration or dose not given beside the values
Outline: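 KB cells labelled overnight with 0.5 µCi/mL [methyl-3H]thymidine ([…]), chased 2 h, then treated in duplicate with compound at 10 µg/mL for 1 h. Protein-associated DNA breaks measured as potassium–SDS precipitable radioactivity. Values expressed relative to VP-16 control set at 100%.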

KB [5] = assay: Dose required for reduction in vincristine resistant human nasopharyngeal KB-VIN cancer cells after 3 days incubation; assay type: functional; conditions: 72 h, read-out: ED50 (the source's name); outline: as §1
KB [6] = assay: Dose required for reduction in camptothecin resistant human nasopharyngeal KB cancer cells after 3 days incubation; assay type: functional; conditions: 72 h, read-out: ED50 (the source's name); outline: as §1
1A9 = assay: Dose required to cause reduction in human ovarian 1A9 cancer cells after 3 days incubation; assay type: functional; conditions: 1A9, 72 h, read-out: ED50 (the source's name); outline: as §1
HCT-8 = assay: Dose required for reduction in human ileocecal HCT-8 cancer cells after 3 day incubation; assay type: functional; conditions: HCT-8, 72 h, read-out: ED50 (the source's name); outline: as §1
1A9/ptx-10 = assay: Dose required for reduction in paclitaxel resistant human ovarian 1A9-PTX10 cancer cells after 3 days incubation; assay type: functional; conditions: 1A9/ptx-10, 72 h, read-out: ED50 (the source's name); outline: as §1
A549 = assay: Dose required for reduction in human lung A549 cancer cells after 3 days incubation; assay type: functional; conditions: A549, 72 h, read-out: ED50 (the source's name); outline: as §1
PC-3 = assay: Dose required for reduction in human prostate PC-3 cancer cells after 3 days incubation; assay type: functional; conditions: PC-3, 72 h, read-out: ED50 (the source's name); outline: as §1
MCF7 = assay: Dose required for reduction in human breast MCF-7 cancer cells after 3 day incubation; assay type: functional; conditions: MCF7, 72 h, read-out: ED50 (the source's name); outline: as §1
U-87 MG = assay: Dose required for reduction in human glioblastoma U-87-MG cancer cells after 3 days incubation; assay type: functional, U-87MG ATCC; conditions: 72 h, read-out: ED50 (the source's name); outline: as §1
KB [7] = assay: Dose required for reduction in etoposide resistant human nasopharyngeal KB-7d cancer cells after 3 days incubation; assay type: functional; conditions: 72 h, read-out: ED50 (the source's name); outline: as §1
CAKI-1 [8] = assay: Dose required for reduction in human renal CAKI-1 cancer cells after 3 days incubation; assay type: functional; conditions: CAKI-1, 72 h, read-out: ED50 (the source's name); outline: as §1
[9] = molecular target: T1, DNA topoisomerase II (Homo sapiens); assay: Percentage of protein-linked DNA breaks in KB cells by [3H]thymidine incorporation at 5 ug/mL; assay type: functional, cell-based
Outline: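 [3H]thymidine-prelabelled KB cells (0.5 µCi/mL, overnight, 2 h chase) treated in duplicate with compound at 5 µg/mL for 1 h. Protein-linked DNA breaks read as potassium–SDS precipitable radioactivity, given as percent of the VP-16 control set at 100%.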

KB [10] = assay: Dose required to cause reduction in human nasopharyngeal KB-7d cancer cells after 3 days incubation; assay type: functional; conditions: 72 h, read-out: ED50 (the source's name); outline: as §1
CAKI-1 [11] = assay: Dose required for reduction in human renal CAKI-1 cancer cells after 3 days incubation; NA = not applicable; assay type: functional, cell-based; outline: as §1

Structure (SMILES)	EC50 (KB [1])	EC50 (KB [2])	Relative resistance (KB [3])	Activity [4]	EC50 (KB [5])	EC50 (KB [6])	EC50 (1A9)	EC50 (HCT-8)	EC50 (1A9/ptx-10)	EC50 (A549)	EC50 (PC-3)	EC50 (MCF7)	EC50 (U-87 MG)	EC50 (KB [7])	EC50 (CAKI-1 [8])	Activity [9]	EC50 (KB [10])	ED50 (CAKI-1 [11])
COC(=O)[C@H](Cc1ccc(O)cc1)NC(=O)c1ccc(N[C@@H]2c3cc4c(cc3[C@@H](c3cc(OC)c(O)c(OC)c3)[C@H]3C(=O)OC[C@@H]32)OCO4)cc1	1.9 mg/L	5 mg/L (≈ 7.18 µM)	2.6	76%														
COC(=O)[C@H](Cc1ccc(O)c(O)c1)NC(=O)c1ccc(N[C@@H]2c3cc4c(cc3[C@@H](c3cc(OC)c(O)c(OC)c3)[C@H]3C(=O)OC[C@@H]32)OCO4)cc1	1 mg/L	5.5 mg/L (≈ 7.72 µM)	5.5	33%														
COc1cc([C@@H]2c3cc4c(cc3[C@@H](Nc3ccc(C(=O)N[C@@H](Cc5c[nH]c6ccccc56)C(=O)O)cc3)[C@H]3COC(=O)[C@H]23)OCO4)cc(OC)c1O	4 mg/L	8 mg/L (≈ 11.3 µM)	2	7%														
COc1cc([C@@H]2c3cc4c(cc3[C@@H](Nc3ccc(C(=O)N[C@H](C)C(=O)OCc5ccccc5)cc3)[C@H]3COC(=O)[C@H]23)OCO4)cc(OC)c1O	0.1 µg/mL and 1 µM	0.25 mg/L (≈ 0.367 µM)	2.5	133%	3.7 µM	1.9 µM	0.057 µM	2.2 µM	1.2 µM	0.47 µM	> 100 µM	2.7 µM	39.9 µM	0.67 µM	> 100 µM			
COC(=O)[C@H](CCSC)NC(=O)c1ccc(N[C@@H]2c3cc4c(cc3[C@@H](c3cc(OC)c(O)c(OC)c3)[C@H]3C(=O)OC[C@@H]32)OCO4)cc1	0.8 µg/mL and 1.9 µM	2.4 mg/L (≈ 3.61 µM)	3	295%	65.3 µM	3.3 µM	0.12 µM	11.4 µM	2.1 µM	2 µM	82.7 µM	9.3 µM	45.2 µM	5.6 µM	> 100 µM			
COc1cc([C@@H]2c3cc4c(cc3[C@@H](NC(=O)[C@H](Cc3ccc(O)cc3)NC(=O)OCc3ccccc3)[C@H]3COC(=O)[C@H]23)OCO4)cc(OC)c1O	3.9 µM				> 100 µM	9 µM	0.94 µM	77.7 µM	5 µM	15.9 µM	94.8 µM	17.4 µM	100 µM	11.9 µM	> 100 µM			
COc1cc([C@@H]2c3cc4c(cc3[C@@H](Nc3ccc(C(=O)NCC(=O)OCc5ccccc5)cc3)[C@H]3COC(=O)[C@H]23)OCO4)cc(OC)c1O	0.5 µg/mL and 860 nM	0.3 mg/L (≈ 0.45 µM)	0.6	178%	38.9 µM	1.3 µM	0.12 µM	3.5 µM	0.78 µM	0.61 µM	> 100 µM	2.3 µM	16.9 µM	2.6 µM	> 100 µM			
COC(=O)[C@H](Cc1ccccc1)NC(=O)c1ccc(N[C@@H]2c3cc4c(cc3[C@@H](c3cc(OC)c(O)c(OC)c3)[C@H]3C(=O)OC[C@@H]32)OCO4)cc1	0.55 µg/mL and 1.4 µM	1 mg/L (≈ 1.47 µM)	1.8	226%	4.2 µM	3.7 µM	0.36 µM	3.8 µM	1.7 µM	1.2 µM	> 100 µM	9.6 µM	87.1 µM	1.7 µM	> 100 µM			
COC(=O)[C@H](Cc1c[nH]cn1)NC(=O)c1ccc(N[C@@H]2c3cc4c(cc3[C@@H](c3cc(OC)c(O)c(OC)c3)[C@H]3C(=O)OC[C@@H]32)OCO4)cc1	0.23 µg/mL and 7.6 µM	2.2 mg/L (≈ 3.28 µM)	9.6	122%	11.1 µM	17.6 µM	0.69 µM	66 µM	4 µM	16.1 µM	> 100 µM	29.8 µM	> 100 µM	14.7 µM	> 100 µM			
COC(=O)[C@@H](Cc1c[nH]c2ccccc12)NC(=O)c1ccc(N[C@@H]2c3cc4c(cc3[C@@H](c3cc(OC)c(O)c(OC)c3)[C@H]3C(=O)OC[C@@H]32)OCO4)cc1	0.06 µg/mL and 440 nM	0.4 mg/L (≈ 0.556 µM)	6.2	121%	54.9 µM	0.28 µM	0.02 µM	3.4 µM	0.35 µM	0.63 µM	> 100 µM	3.6 µM	94.3 µM	3.5 µM	> 100 µM			
COC(=O)[C@H](Cc1c[nH]c2ccccc12)NC(=O)c1ccc(N[C@@H]2c3cc4c(cc3[C@@H](c3cc(OC)c(O)c(OC)c3)[C@H]3C(=O)OC[C@@H]32)OCO4)cc1	0.5 mg/L	2.5 mg/L (≈ 3.47 µM)	5	58%														
COc1cc([C@@H]2c3cc4c(cc3[C@@H](Nc3ccc([N+](=O)[O-])cc3)[C@H]3COC(=O)[C@H]23)OCO4)cc(OC)c1O	0.2 mg/L	2 mg/L (≈ 3.84 µM)	10	244%												218%		
COc1cc([C@@H]2c3cc4c(cc3[C@@H](Nc3ccc(C(=O)N[C@@H](C)C(=O)OCc5ccccc5)cc3)[C@H]3COC(=O)[C@H]23)OCO4)cc(OC)c1O	0.5 µg/mL and 900 nM	0.25 mg/L (≈ 0.367 µM)	0.5	210%	10.4 µM	1.7 µM	0.05 µM	2.4 µM	0.2 µM	0.7 µM	3.8 µM	1.6 µM	8 µM	1.4 µM	> 100 µM			
COc1cc([C@@H]2c3cc4c(cc3[C@@H](Nc3ccc(C(=O)NCCc5ccc(O)cc5)cc3)[C@H]3COC(=O)[C@H]23)OCO4)cc(OC)c1O	0.02 mg/L	0.8 mg/L (≈ 1.25 µM)	32	368%												275%		
COc1cc([C@@H]2c3cc4c(cc3[C@@H](O[C@@H]3O[C@@H]5CO[C@@H](C)O[C@H]5[C@H](O)[C@H]3O)[C@H]3COC(=O)[C@H]23)OCO4)cc(OC)c1O [ETOPOSIDE]	0.5 µg/mL and 300 nM		>20	100%	> 100 µM	7 µM	0.15 µM	62.9 µM	> 5 µM	10.6 µM	> 100 µM	62.2 µM	73.6 µM	17.2 µM	> 100 µM	100%	> 10 mg/L	
COc1cc([C@@H]2c3cc4c(cc3[C@@H](Nc3ccc(C(=O)NCCc5ccccc5)cc3)[C@H]3COC(=O)[C@H]23)OCO4)cc(OC)c1O	0.03 mg/L	0.5 mg/L (≈ 0.803 µM)	14													227%		
COc1cc([C@@H]2c3cc4c(cc3[C@@H](NC(=O)[C@@H](N)Cc3ccc(O)cc3)[C@H]3COC(=O)[C@H]23)OCO4)cc(OC)c1O	18.8 µM				> 100 µM	44.8 µM	3.3 µM	> 100 µM	> 5 µM	54.3 µM	> 100 µM	41.7 µM	> 100 µM	30.2 µM				inactive
COc1cc([C@@H]2c3cc4c(cc3[C@@H](Nc3ccc(NC(=O)[C@@H](Cc5ccc(O)cc5)NC(=O)OCc5ccccc5)cc3)[C@H]3COC(=O)[C@H]23)OCO4)cc(OC)c1O	0.49 µM				> 100 µM		0.0086 µM	> 100 µM	0.92 µM	0.77 µM	> 100 µM	1.9 µM	> 100 µM					inactive
